Data published in ChEMBL document CHEMBL1131242, “6beta-Acetoxynortropane: a potent muscarinic agonist with apparent selectivity toward M2-receptors” (J Med Chem, 1998).

Experiments:
[1] = molecular target: T1, Muscarinic acetylcholine receptor M2 (Homo sapiens, UniProt P08172); experiment: Inhibitory activity against [3H]quinuclidinyl Benzilate binding to Muscarinic acetylcholine receptor M2 in the presence of GTP
T1 sequence (P08172 whole entry): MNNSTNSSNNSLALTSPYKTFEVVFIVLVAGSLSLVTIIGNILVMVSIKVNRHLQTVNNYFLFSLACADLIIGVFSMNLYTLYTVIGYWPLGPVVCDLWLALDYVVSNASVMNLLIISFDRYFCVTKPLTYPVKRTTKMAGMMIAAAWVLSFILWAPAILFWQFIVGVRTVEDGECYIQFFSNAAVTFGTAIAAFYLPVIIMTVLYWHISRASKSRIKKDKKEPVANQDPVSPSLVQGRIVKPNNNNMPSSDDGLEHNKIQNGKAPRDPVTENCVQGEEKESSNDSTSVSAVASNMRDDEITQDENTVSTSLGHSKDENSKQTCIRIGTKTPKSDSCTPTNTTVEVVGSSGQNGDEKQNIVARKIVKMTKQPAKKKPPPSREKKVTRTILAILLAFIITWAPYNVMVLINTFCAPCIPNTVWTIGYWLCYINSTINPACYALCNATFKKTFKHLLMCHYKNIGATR
Method in brief: (§1)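 Membranes from CHO cells expressing human M2 receptor. Competition against 0.1 nM [3H]quinuclidinyl benzilate in 25 mM sodium phosphate pH 7.4, 5 mM MgCl2, without or with 10 μM GTP; 30 min at 37 °C, triplicate. Nonspecific binding with 1 μM atropine. Filtration, scintillation counting.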

[2] = molecular target: T2, Muscarinic acetylcholine receptor M1 (Rattus norvegicus, UniProt P08482); experiment: The compound was evaluated for inhibition of binding of [3H]quinuclidinyl benzilate to Muscarinic acetylcholine receptor M1 in Rat Cerebral Cortical Membranes
T2 sequence (P08482 whole entry): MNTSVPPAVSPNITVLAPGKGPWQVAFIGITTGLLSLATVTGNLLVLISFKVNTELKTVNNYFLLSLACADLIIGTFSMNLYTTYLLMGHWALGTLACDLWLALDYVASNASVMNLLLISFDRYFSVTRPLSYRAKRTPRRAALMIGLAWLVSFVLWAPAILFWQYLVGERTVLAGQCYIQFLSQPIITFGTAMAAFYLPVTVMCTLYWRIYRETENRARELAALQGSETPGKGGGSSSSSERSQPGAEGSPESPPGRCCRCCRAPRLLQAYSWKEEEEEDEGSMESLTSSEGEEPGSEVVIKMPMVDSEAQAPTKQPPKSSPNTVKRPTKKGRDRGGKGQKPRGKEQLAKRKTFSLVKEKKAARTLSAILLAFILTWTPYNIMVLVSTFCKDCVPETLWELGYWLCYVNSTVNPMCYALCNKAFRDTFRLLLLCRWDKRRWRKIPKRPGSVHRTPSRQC
Method in brief: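 Rat cerebral cortex membranes were homogenised in 50 mM Tris-HCl pH 7.4 and diluted in HEPES binding buffer. They were incubated with 0.2 nM [3H]quinuclidinyl benzilate in 20 mM HEPES pH 7.4 with 10 mM MgCl2 and 100 mM NaCl for 30 min at 37 °C, in triplicate. Nonspecific binding used 1 µM atropine. Filtration was followed by scintillation counting.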

[3] = molecular target: Muscarinic acetylcholine receptor M2 (Homo sapiens) (UniProt P08172); experiment: Inhibition of binding of 0.1 nM [3H]quinuclidinyl benzilate to Muscarinic acetylcholine receptor M2 in membranes of transfected CHO cells in the absence of GTP
[4] = molecular target: Muscarinic acetylcholine receptor M2 (Homo sapiens) (UniProt P08172); experiment: Inhibition of binding of 0.1 nM [3H]quinuclidinyl benzilate to Muscarinic acetylcholine receptor M2 in membranes of transfected CHO cells in the presence of 10 uM GTP
[5] = molecular target: Muscarinic acetylcholine receptor M1 (Homo sapiens) (UniProt P11229); experiment: Inhibitory activity against stimulation of [3H]inositol monophosphate accumulation in [3H]inositol-labelled CHO transfected cells mediated by Muscarinic acetylcholine receptor M1
[6] = molecular target: T1, Muscarinic acetylcholine receptor M2; experiment: Inhibition of binding of [3H]quinuclidinyl benzilate to muscarinic receptors in membranes of CHO cells transfected with Muscarinic acetylcholine receptor M2; assay type: cell membranes
[7] = molecular target: T1, Muscarinic acetylcholine receptor M2; experiment: Inhibitory activity against [3H]quinuclidinyl Benzilate binding to Muscarinic acetylcholine receptor M2 in the absence of GTP; method in brief: as §1
[8] = molecular target: T3, Muscarinic acetylcholine receptor M4 (Homo sapiens, UniProt P08173); experiment: Inhibition of binding of [3H]quinuclidinyl benzilate to muscarinic receptors in membranes of CHO cells transfected with Muscarinic acetylcholine receptor M4; assay type: cell membranes
T3 sequence (P08173 whole entry): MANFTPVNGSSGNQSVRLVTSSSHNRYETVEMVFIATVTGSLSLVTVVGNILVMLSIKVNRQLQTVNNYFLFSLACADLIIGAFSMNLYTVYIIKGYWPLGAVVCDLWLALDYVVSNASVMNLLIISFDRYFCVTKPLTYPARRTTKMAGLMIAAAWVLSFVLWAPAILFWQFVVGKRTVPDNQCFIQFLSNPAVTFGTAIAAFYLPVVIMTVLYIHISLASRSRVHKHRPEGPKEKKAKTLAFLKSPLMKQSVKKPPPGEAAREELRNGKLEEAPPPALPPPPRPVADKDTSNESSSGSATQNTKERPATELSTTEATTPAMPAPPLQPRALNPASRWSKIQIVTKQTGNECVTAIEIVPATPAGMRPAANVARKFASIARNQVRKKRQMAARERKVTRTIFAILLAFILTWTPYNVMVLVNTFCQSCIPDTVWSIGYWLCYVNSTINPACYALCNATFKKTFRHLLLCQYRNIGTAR

[9] = molecular target: T2, Muscarinic acetylcholine receptor M1; experiment: Inhibition of binding of [3H]quinuclidinyl benzilate to Muscarinic acetylcholine receptor M1 in rat cerebral cortical membranes at 100 uM concentration; assay type: cell membranes, Membrane
Method in brief: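 Rat cortical membranes with 0.2 nM [3H]quinuclidinyl benzilate in HEPES pH 7.4 with 10 mM MgCl2 and 100 mM NaCl, 30 min at 37 °C, triplicate. Atropine 1 µM defined nonspecific binding. Percent inhibition was read at 100 µM test agent; mean ± SEM, n = 4.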

[10] = molecular target: Muscarinic acetylcholine receptor M4 (Homo sapiens) (UniProt P08173); experiment: Inhibition of binding of [3H]quinuclidinyl benzilate to Muscarinic acetylcholine receptor M4 in membranes of transfected CHO cells

Chain of Muscarinic acetylcholine receptor M1 (Homo sapiens) (P11229 whole entry, looked up): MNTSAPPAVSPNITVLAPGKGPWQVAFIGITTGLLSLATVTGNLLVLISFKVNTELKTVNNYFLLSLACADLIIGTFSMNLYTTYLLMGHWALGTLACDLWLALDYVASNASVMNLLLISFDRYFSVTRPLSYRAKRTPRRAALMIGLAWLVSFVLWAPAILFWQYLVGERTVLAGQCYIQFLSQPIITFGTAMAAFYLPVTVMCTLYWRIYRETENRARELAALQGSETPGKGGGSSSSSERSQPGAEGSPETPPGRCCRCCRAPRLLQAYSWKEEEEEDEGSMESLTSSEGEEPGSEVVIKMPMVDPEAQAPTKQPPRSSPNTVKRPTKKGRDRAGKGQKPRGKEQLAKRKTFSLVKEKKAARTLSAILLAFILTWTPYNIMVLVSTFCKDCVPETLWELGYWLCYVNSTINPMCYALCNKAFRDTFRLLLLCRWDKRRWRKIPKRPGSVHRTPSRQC

Question: Which IC50 [1] does the source give for `CC(=O)OC1CC2CCCC1N2` (stereo not given) here?
Answer: 120 nM

Question: What about the Ki [2] of the same molecule?
Answer: 22000 nM

Question: And the IC50 [3]?
Answer: 17 nM

Question: And the IC50 [4]?
Answer: 120 nM

Question: And the EC50 [5]?
Answer: 23 nM

Question: And the Ki [6]?
Answer: 2.6 nM

Question: And the IC50 [7]?
Answer: 17 nM

Question: And the Ki [8]?
Answer: 33 nM

Question: And the Ki [9]?
Answer: 22000 nM

Question: And the Ki [10]?
Answer: 33 nM
